# In ChEMBL document CHEMBL2407075, “Sulphonamido-quinoxalines: search for anticancer agent” (Eur J Med Chem, 2013):
# Key:
# [1] = Oral bioavailability in human; assay type: ADME, organism-based; conditions: in silico prediction
# BT-549 = assay: Growth inhibition of human BT549 cells at 10 uM after 48 hrs by sulforhodamine B assay; assay type: functional; conditions: BT-549, 48 h, read-out: GI
# Procedure, shortened: (§1)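 Single-dose NCI-60 prescreen at 10 µM for 48 h at 37 °C and 5% CO2, using cells grown in RPMI 1640 with 5% FBS and 2 mM glutamine. Protein was measured by SRB after TCA fixation: 10% final for adherent lines, 16% for suspension lines. Absorbance was read at 515 nm. Percent growth inhibition was obtained by subtracting percent growth from 100.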
# T47D = assay: Growth inhibition of human T47D cells at 10 uM after 48 hrs by sulforhodamine B assay; assay type: functional; conditions: read-out: GI
# Procedure, shortened: (§2)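 Single-dose screen at 10 µM across the NCI 60 panel. Cells in RPMI 1640 with 5% FBS and 2 mM L-glutamine, plated at 5000–40,000/well and preincubated 24 h at 37 °C, 5% CO2. Drug in DMSO, 48 h exposure. Fixed with TCA, stained with SRB, A515 read. Percent growth is taken relative to untreated control, and inhibition is 100 minus growth.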
# [2] = Growth inhibition of human Hs 578T cells at 10 uM after 48 hrs by sulforhodamine B assay; assay type: functional; conditions: read-out: GI
# Procedure, shortened: (§3)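 NCI-60 one-dose primary screen at a single 10 µM concentration. Cells in RPMI 1640 with 5% FBS, preincubated 24 h at 37 °C, 5% CO2. Drug exposure 48 h, then TCA fixation, SRB staining and absorbance at 515 nm. Percent growth calculated against time-zero and untreated control wells, then converted to percent growth inhibition.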
# DU-145 = assay: Growth inhibition of human DU145 cells at 10 uM after 48 hrs by sulforhodamine B assay; assay type: functional; conditions: DU-145, 48 h, read-out: GI; procedure, shortened: as §1
# MCF7 = assay: Growth inhibition of human MCF7 cells at 10 uM after 48 hrs by sulforhodamine B assay; assay type: functional; conditions: MCF7, 48 h, read-out: GI; procedure, shortened: as §2
# CAKI-1 = assay: Growth inhibition of human CAKI-1 cells at 10 uM after 48 hrs by sulforhodamine B assay; assay type: functional; conditions: CAKI-1, 48 h, read-out: GI; procedure, shortened: as §1
# ACHN = assay: Growth inhibition of human ACHN cells at 10 uM after 48 hrs by sulforhodamine B assay; assay type: functional; conditions: read-out: GI; procedure, shortened: as §1
# 786-0 = assay: Growth inhibition of human 786-0 cells at 10 uM after 48 hrs by sulforhodamine B assay; assay type: functional; conditions: 786-0, 48 h, read-out: GI; procedure, shortened: as §1
# OVCAR-8 = assay: Growth inhibition of human OVCAR8 cells at 10 uM after 48 hrs by sulforhodamine B assay; assay type: functional; conditions: OVCAR-8, 48 h, read-out: GI; procedure, shortened: as §2
# [3] = Growth inhibition of human NCI-ADR-RES cells at 10 uM after 48 hrs by sulforhodamine B assay; assay type: functional; conditions: read-out: GI; procedure, shortened: as §2
# IGROV-1 = assay: Growth inhibition of human IGROV1 cells at 10 uM after 48 hrs by sulforhodamine B assay; assay type: functional; conditions: IGROV-1, 48 h, read-out: GI; procedure, shortened: as §2
# OVCAR-3 = assay: Growth inhibition of human OVCAR3 cells at 10 uM after 48 hrs by sulforhodamine B assay; assay type: functional; conditions: OVCAR-3, 48 h, read-out: GI; procedure, shortened: as §2
# SK-MEL-28 = assay: Growth inhibition of human SK-MEL-28 cells at 10 uM after 48 hrs by sulforhodamine B assay; assay type: functional; conditions: SK-MEL-28, 48 h, read-out: GI; procedure, shortened: as §2
# SK-MEL-5 = assay: Growth inhibition of human SK-MEL-5 cells at 10 uM after 48 hrs by sulforhodamine B assay; assay type: functional; conditions: SK-MEL-5, 48 h, read-out: GI; procedure, shortened: as §2
# MDA-MB-435 = assay: Growth inhibition of human MDA-MB-435 cells at 10 uM after 48 hrs by sulforhodamine B assay; assay type: functional; conditions: MDA-MB-435, 48 h, read-out: GI; procedure, shortened: as §2
# M14 = assay: Growth inhibition of human M14 cells at 10 uM after 48 hrs by sulforhodamine B assay; assay type: functional; conditions: M14, 48 h, read-out: GI; procedure, shortened: as §2
# LOX IMVI = assay: Growth inhibition of human LOXIMVI cells at 10 uM after 48 hrs by sulforhodamine B assay; assay type: functional; conditions: read-out: GI; procedure, shortened: as §2
# SNB-75 = assay: Growth inhibition of human SNB75 cells at 10 uM after 48 hrs by sulforhodamine B assay; assay type: functional; conditions: SNB-75, 48 h, read-out: GI; procedure, shortened: as §2
# SW-620 = assay: Growth inhibition of human SW620 cells at 10 uM after 48 hrs by sulforhodamine B assay; assay type: functional; conditions: SW-620, 48 h, read-out: GI; procedure, shortened: as §2
# SF-268 = assay: Growth inhibition of human SF268 cells at 10 uM after 48 hrs by sulforhodamine B assay; assay type: functional; conditions: SF-268, 48 h, read-out: GI; procedure, shortened: as §2
# KM12 = assay: Growth inhibition of human KM12 cells at 10 uM after 48 hrs by sulforhodamine B assay; assay type: functional; conditions: KM12, 48 h, read-out: GI; procedure, shortened: as §2
# HCT-116 = assay: Growth inhibition of human HCT116 cells at 10 uM after 48 hrs by sulforhodamine B assay; assay type: functional; conditions: HCT-116, 48 h, read-out: GI; procedure, shortened: as §3
# HCT-15 = assay: Growth inhibition of human HCT15 cells at 10 uM after 48 hrs by sulforhodamine B assay; assay type: functional; conditions: HCT-15, 48 h, read-out: GI; procedure, shortened: as §3
# [4] = Growth inhibition of human HCC2998 cells at 10 uM after 48 hrs by sulforhodamine B assay; assay type: functional; conditions: HCC 2998, 48 h, read-out: GI; procedure, shortened: as §3
# NCI-H322M = assay: Growth inhibition of human NCI-H322M cells at 10 uM after 48 hrs by sulforhodamine B assay; assay type: functional; conditions: read-out: GI; procedure, shortened: as §2
# HOP-62 = assay: Growth inhibition of human HOP62 cells at 10 uM after 48 hrs by sulforhodamine B assay; assay type: functional; conditions: HOP-62, 48 h, read-out: GI; procedure, shortened: as §3
# NCI-H226 = assay: Growth inhibition of human NCI-H226 cells at 10 uM after 48 hrs by sulforhodamine B assay; assay type: functional; conditions: NCI-H226, 48 h, read-out: GI; procedure, shortened: as §2
# NCI-H23 = assay: Growth inhibition of human NCI-H23 cells at 10 uM after 48 hrs by sulforhodamine B assay; assay type: functional; conditions: NCI-H23, 48 h, read-out: GI; procedure, shortened: as §2
# SR = assay: Growth inhibition of human SR cells at 10 uM after 48 hrs by sulforhodamine B assay; assay type: functional; conditions: read-out: GI; procedure, shortened: as §2
# A549 = assay: Growth inhibition of human A549/ATCC cells at 10 uM after 48 hrs by sulforhodamine B assay; assay type: functional; conditions: A549, 48 h, read-out: GI; procedure, shortened: as §1
# [5] = Growth inhibition of human EKVX cells at 10 uM after 48 hrs by sulforhodamine B assay; assay type: functional; conditions: read-out: GI; procedure, shortened: as §3
# MOLT-4 = assay: Growth inhibition of human MOLT4 cells at 10 uM after 48 hrs by sulforhodamine B assay; assay type: functional; conditions: MOLT-4, 48 h, read-out: GI; procedure, shortened: as §2
# HL-60(TB) = assay: Growth inhibition of human HL-60(TB) cells at 10 uM after 48 hrs by sulforhodamine B assay; assay type: functional; conditions: HL-60, 48 h, read-out: GI
# Procedure, shortened: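 Single-dose NCI-60 primary screen at 10 µM, 48 h exposure, SRB read-out. Growth percentage of treated versus untreated cells was recorded and given as percent inhibition by subtraction.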
# K562 = assay: Growth inhibition of human K562 cells at 10 uM after 48 hrs by sulforhodamine B assay; assay type: functional; conditions: K562, 48 h, read-out: GI; procedure, shortened: as §2
SMILES,bioavailability [1],inhibition of growth at 10 µM (BT-549),inhibition of growth at 10 µM (T47D),inhibition of growth at 10 µM [2],inhibition of growth at 10 µM (DU-145),inhibition of growth at 10 µM (MCF7),inhibition of growth at 10 µM (CAKI-1),inhibition of growth at 10 µM (ACHN),inhibition of growth at 10 µM (786-0),inhibition of growth at 10 µM (OVCAR-8),inhibition of growth at 10 µM [3],inhibition of growth at 10 µM (IGROV-1),inhibition of growth at 10 µM (OVCAR-3),inhibition of growth at 10 µM (SK-MEL-28),inhibition of growth at 10 µM (SK-MEL-5),inhibition of growth at 10 µM (MDA-MB-435),inhibition of growth at 10 µM (M14),inhibition of growth at 10 µM (LOX IMVI),inhibition of growth at 10 µM (SNB-75),inhibition of growth at 10 µM (SW-620),also measured
NC(=S)NNS(=O)(=O)c1ccc2nc(-c3ccccc3)c(-c3ccccc3)nc2c1,81.4%,1.83%,42.6%,6.63%,2.73%,18.9%,2.94%,1.83%,2.34%,5.83%,11.9%,8.83%,1.84%,6.93%,39.1%,11.1%,4.23%,11.2%,25.6%,3.72%,inhibition of growth at 10 µM (SF-268): 2.92%; inhibition of growth at 10 µM (KM12): 15.9%; inhibition of growth at 10 µM (HCT-116): 17.8%; inhibition of growth at 10 µM (HCT-15): 29.9%; inhibition of growth at 10 µM [4]: 8.92%; inhibition of growth at 10 µM (NCI-H322M): 2.92%; inhibition of growth at 10 µM (HOP-62): 38.7%; inhibition of growth at 10 µM (NCI-H226): 52.9%; inhibition of growth at 10 µM (NCI-H23): 11.6%; inhibition of growth at 10 µM (SR): 50%; inhibition of growth at 10 µM (A549): 34.7%; inhibition of growth at 10 µM [5]: 23.7%; inhibition of growth at 10 µM (MOLT-4): 28.1%; inhibition of growth at 10 µM (HL-60(TB)): 40.6%; inhibition of growth at 10 µM (K562): 34.8%
CC(=S)NS(=O)(=O)c1ccc2nc(-c3ccccc3)c(-c3ccccc3)nc2c1,94.7%,2.74%,40.6%,20.8%,2.63%,11.8%,5.83%,16.6%,2.83%,3.93%,8.63%,14.8%,1.94%,1.73%,28.9%,4.73%,2.85%,12.2%,26.9%,3.84%,inhibition of growth at 10 µM (SF-268): 1.86%; inhibition of growth at 10 µM (KM12): 16.8%; inhibition of growth at 10 µM (HCT-116): 14.5%; inhibition of growth at 10 µM (HCT-15): 26.2%; inhibition of growth at 10 µM [4]: 6.23%; inhibition of growth at 10 µM (NCI-H322M): 17.8%; inhibition of growth at 10 µM (HOP-62): 2.84%; inhibition of growth at 10 µM (NCI-H226): 53.6%; inhibition of growth at 10 µM (NCI-H23): 11.7%; inhibition of growth at 10 µM (SR): 41%; inhibition of growth at 10 µM (A549): 7.74%; inhibition of growth at 10 µM [5]: 8.53%; inhibition of growth at 10 µM (MOLT-4): 20.5%; inhibition of growth at 10 µM (HL-60(TB)): 35.3%; inhibition of growth at 10 µM (K562): 26.8%
